Data as given in ChEMBL document CHEMBL1148762, “Lysosome and HER3 (ErbB3) selective anticancer agent kahalalide F: semisynthetic modifications and antifungal lead-exploration studies” (J Med Chem, 2007).
In brackets after ≈: the same amount, converted by molar mass.

Key:
Fusarium solani [1] = assay: Antimicrobial activity against Fusarium solani at 0.3 uM after 48 hrs by microtiter assay; type: functional
Procedure, shortened: (§1)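 96-well microdilution broth assay with conidia (3 × 10^5 conidia/mL, harvested from 7-day PDA cultures and filtered) against F. oxysporum, F. proliferatum and F. solani at 0.3, 3 and 30 µM. Plates were held at 24 ± 1 °C under a 12 h photoperiod. Growth was read at 620 nm at 24, 48 and 72 h and reported as percent inhibition from mean absorbance with standard error.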

HT-29 = assay: Cytotoxicity against human HT29 cells; type: functional
Procedure, shortened: (§2)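 NCI Developmental Therapeutics Program cell panel. GI50 is the concentration that reduces growth of treated cells to half that of untreated controls. TGI is the concentration that completely halts growth.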

Aspergillus fumigatus = assay: Antimicrobial activity against Aspergillus fumigatus ATCC 90906; type: functional, organism-based
Fusarium oxysporum [2] = assay: Antimicrobial activity against Fusarium oxysporum at 3 uM after 72 hrs by microtiter assay; type: functional; procedure, shortened: as §1
Fusarium solani [3] = assay: Antimicrobial activity against Fusarium solani at 3 uM after 48 hrs by microtiter assay; type: functional; procedure, shortened: as §1
Fusarium solani [4] = assay: Antimicrobial activity against Fusarium solani at 0.3 uM after 72 hrs by microtiter assay; type: functional; procedure, shortened: as §1
Fusarium solani [5] = assay: Antimicrobial activity against Fusarium solani at 3 uM after 72 hrs by microtiter assay; type: functional; procedure, shortened: as §1
PC-3 = assay: Cytotoxicity against human PC3 cells; type: functional; procedure, shortened: as §2
Fusarium solani [6] = assay: Antimicrobial activity against Fusarium solani at 30 uM after 48 hrs by microtiter assay; type: functional; procedure, shortened: as §1
KM12 = assay: Cytotoxicity against human KM12 cells; type: functional; procedure, shortened: as §2
Fusarium proliferatum [7] = assay: Antimicrobial activity against Fusarium proliferatum at 0.3 uM after 48 hrs by microtiter assay; type: functional; procedure, shortened: as §1
COLO 205 = assay: Cytotoxicity against human COLO205 cells; type: functional; procedure, shortened: as §2
RPMI-8226 = assay: Cytotoxicity against human RPMI8226 cells; type: functional; procedure, shortened: as §2
Fusarium proliferatum [8] = assay: Antimicrobial activity against Fusarium proliferatum at 30 uM after 72 hrs by microtiter assay; type: functional; procedure, shortened: as §1
Fusarium oxysporum [9] = assay: Antimicrobial activity against Fusarium oxysporum at 30 uM after 48 hrs by microtiter assay; type: functional; procedure, shortened: as §1
Fusarium oxysporum [10] = assay: Antimicrobial activity against Fusarium oxysporum at 0.3 uM after 48 hrs by microtiter assay; type: functional; procedure, shortened: as §1
Candida albicans = assay: Antimicrobial activity against Candida albicans ATCC 90028; type: functional, organism-based
SNB-75 = assay: Cytotoxicity against human SNB75 cells; type: functional; procedure, shortened: as §2
Fusarium proliferatum [11] = assay: Antimicrobial activity against Fusarium proliferatum at 3 uM after 72 hrs by microtiter assay; type: functional; procedure, shortened: as §1
Fusarium proliferatum [12] = assay: Antimicrobial activity against Fusarium proliferatum at 3 uM after 48 hrs by microtiter assay; type: functional; procedure, shortened: as §1
Hs-578T = assay: Cytotoxicity against human HS578T cells; type: functional; procedure, shortened: as §2
DU-145 = assay: Cytotoxicity against human DU145 cells; type: functional; procedure, shortened: as §2
Fusarium oxysporum [13] = assay: Antimicrobial activity against Fusarium oxysporum at 30 uM after 72 hrs by microtiter assay; type: functional; procedure, shortened: as §1
Fusarium oxysporum [14] = assay: Antimicrobial activity against Fusarium oxysporum at 0.3 uM after 72 hrs by microtiter assay; type: functional; procedure, shortened: as §1
HCC 2998 = assay: Cytotoxicity against human HCC2998 cells; type: functional; procedure, shortened: as §2
HCT-15 = assay: Cytotoxicity against human HCT15 cells; type: functional; procedure, shortened: as §2
SK-OV-3 = assay: Cytotoxicity against human SK-OV3 cells; type: functional; procedure, shortened: as §2
Fusarium solani [15] = assay: Antimicrobial activity against Fusarium solani at 30 uM after 72 hrs by microtiter assay; type: functional; procedure, shortened: as §1
T47D = assay: Cytotoxicity against human T47D cells; type: functional; procedure, shortened: as §2
Fusarium proliferatum [16] = assay: Antimicrobial activity against Fusarium proliferatum at 30 uM after 48 hrs by microtiter assay; type: functional; procedure, shortened: as §1
[17] = system: Mycobacterium tuberculosis; assay: Antibacterial activity against Mycobacterium tuberculosis H37Rv at 16 ug/mL by micro plate alamar blue assay; type: functional
Procedure, shortened: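 M. tuberculosis H37Rv ATCC 27294 grown in BACTEC 12B medium; microplate Alamar blue assay (MABA). Primary screen at a single concentration of 16 µg/mL, read as percent inhibition.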

Cryptococcus neoformans = assay: Antimicrobial activity against Cryptococcus neoformans ATCC 90113; type: functional, organism-based
NCI-H322M = assay: Cytotoxicity against human NCI-H322M cells; type: functional; procedure, shortened: as §2
ACHN = assay: Cytotoxicity against human ACHN cells; type: functional; procedure, shortened: as §2
Fusarium oxysporum [18] = assay: Antimicrobial activity against Fusarium oxysporum at 3 uM after 48 hrs by microtiter assay; type: functional; procedure, shortened: as §1
[19] = system: Mycobacterium intracellulare; assay: Antimicrobial activity against Mycobacterium intracellular ATCC 23068; type: functional, organism-based
A549 = assay: Cytotoxicity against human A549 cells; type: functional; procedure, shortened: as §2
Fusarium proliferatum [20] = assay: Antimicrobial activity against Fusarium proliferatum at 0.3 uM after 72 hrs by microtiter assay; type: functional; procedure, shortened: as §1
UACC-257 = assay: Cytotoxicity against human UACC257 cells; type: functional; procedure, shortened: as §2
[21] = system: Mycobacterium tuberculosis; assay: Antibacterial activity against Mycobacterium tuberculosis H37Rv by micro plate alamar blue assay; type: functional
Leishmania donovani = assay: Antiparasitic activity against Leishmania donovani; type: functional, organism-based

For C/C=C1\NC(=O)[C@H](Cc2ccccc2)NC(=O)[C@@H](C(C)C)NC(=O)[C@@H]([C@@H](C)CC)NC(=O)[C@H](NC(=O)[C@H](NC(=O)[C@H](CCCNCc2ccc(F)cc2)NC(=O)[C@H]2CCCN2C(=O)[C@H](NC(=O)[C@@H](NC(=O)[C@@H](NC(=O)[C@H](NC(=O)CCCC(C)C)C(C)C)[C@@H](C)O)C(C)C)C(C)C)[C@@H](C)CC)[C@@H](C)OC(=O)[C@H](C(C)C)NC1=O, the inhibition at 0.3 µM (Fusarium solani [1]) was 0%, the GI50 (HT-29) was 151 nM and the TGI (HT-29) was 288 nM. The MFC (Aspergillus fumigatus) was > 20 µM, the MIC (Aspergillus fumigatus) was > 20 µM and the inhibition at 3 µM (Fusarium oxysporum [2]) was 0%. It also gave an inhibition at 3 µM (Fusarium solani [3]) of 16.5%, an inhibition at 0.3 µM (Fusarium solani [4]) of 0% and an inhibition at 3 µM (Fusarium solani [5]) of 0%. It also gave a GI50 (PC-3) of 142 nM, a TGI (PC-3) of 287 nM and an inhibition at 30 µM (Fusarium solani [6]) of 97.3%. For the same molecule, the GI50 (KM12) was 179 nM, the TGI (KM12) was 379 nM and the inhibition at 0.3 µM (Fusarium proliferatum [7]) was 0%. It also gave a GI50 (COLO 205) of 156 nM, a TGI (COLO 205) of 315 nM and a GI50 (RPMI-8226) of 475 nM. It also gave a TGI (RPMI-8226) of 1780 nM, an inhibition at 30 µM (Fusarium proliferatum [8]) of 96.1% and an inhibition at 30 µM (Fusarium oxysporum [9]) of 96.6%. The inhibition at 0.3 µM (Fusarium oxysporum [10]) was 0%, the MFC (Candida albicans) was > 20 µM and the MIC (Candida albicans) was > 20 µM. It also gave a GI50 (SNB-75) of 265 nM, a TGI (SNB-75) of 655 nM and an inhibition at 3 µM (Fusarium proliferatum [11]) of 0%. It also gave an inhibition at 3 µM (Fusarium proliferatum [12]) of 0%, a GI50 (Hs-578T) of 212 nM and a TGI (Hs-578T) of 695 nM. It also gave a GI50 (DU-145) of 112 nM, a TGI (DU-145) of 230 nM and an inhibition at 30 µM (Fusarium oxysporum [13]) of 94.3%. For the same molecule, the inhibition at 0.3 µM (Fusarium oxysporum [14]) was 0%, the GI50 (HCC 2998) was 201 nM and the TGI (HCC 2998) was 517 nM. The GI50 (HCT-15) was 151 nM, the TGI (HCT-15) was 289 nM and the GI50 (SK-OV-3) was 183 nM. For the same molecule, the TGI (SK-OV-3) was 387 nM, the inhibition at 30 µM (Fusarium solani [15]) was 97.3% and the GI50 (T47D) was 161 nM. For the same molecule, the TGI (T47D) was 333 nM, the inhibition at 30 µM (Fusarium proliferatum [16]) was 97.5% and the inhibition at 16 µg/mL [17] was 77%. For the same molecule, the MFC (Cryptococcus neoformans) was 10 µM (≈ 15.9 µg/mL), the MIC (Cryptococcus neoformans) was 10 µM (≈ 15.9 µg/mL) and the GI50 (NCI-H322M) was 203 nM. For the same molecule, the TGI (NCI-H322M) was 429 nM, the GI50 (ACHN) was 1080 nM and the TGI (ACHN) was 2060 nM. For the same molecule, the inhibition at 3 µM (Fusarium oxysporum [18]) was 0%, the MBC [19] was > 20 µM and the MIC [19] was > 20 µM. It also gave a GI50 (A549) of 161 nM, a TGI (A549) of 340 nM and an inhibition at 0.3 µM (Fusarium proliferatum [20]) of 0%.

C/C=C1\NC(=O)[C@H](Cc2ccccc2)NC(=O)[C@@H](C(C)C)NC(=O)[C@@H]([C@@H](C)CC)NC(=O)[C@H](NC(=O)[C@H](NC(=O)[C@H](CCCNCc2cccs2)NC(=O)[C@H]2CCCN2C(=O)[C@H](NC(=O)[C@@H](NC(=O)[C@@H](NC(=O)[C@H](NC(=O)CCCC(C)C)C(C)C)[C@@H](C)O)C(C)C)C(C)C)[C@@H](C)CC)[C@@H](C)OC(=O)[C@H](C(C)C)NC1=O was tested, and the inhibition at 0.3 µM (Fusarium solani [1]) was 0%, the GI50 (HT-29) was 187 nM and the MFC (Aspergillus fumigatus) was 20 µM (≈ 31.5 µg/mL). For the same molecule, the MIC (Aspergillus fumigatus) was 10 µM (≈ 15.7 µg/mL), the inhibition at 3 µM (Fusarium oxysporum [2]) was 0% and the inhibition at 3 µM (Fusarium solani [3]) was 47%. For the same molecule, the inhibition at 0.3 µM (Fusarium solani [4]) was 0%, the inhibition at 3 µM (Fusarium solani [5]) was 32.9% and the GI50 (UACC-257) was 1440 nM. For the same molecule, the TGI (UACC-257) was 2820 nM, the GI50 (PC-3) was 228 nM and the TGI (PC-3) was 665 nM. The inhibition at 30 µM (Fusarium solani [6]) was 99%, the GI50 (KM12) was 1010 nM and the TGI (KM12) was 2190 nM. For the same molecule, the inhibition at 0.3 µM (Fusarium proliferatum [7]) was 0%, the GI50 (COLO 205) was 243 nM and the GI50 (RPMI-8226) was 1270 nM. For the same molecule, the TGI (RPMI-8226) was 2760 nM, the inhibition at 30 µM (Fusarium proliferatum [8]) was 99% and the inhibition at 30 µM (Fusarium oxysporum [9]) was 98.8%. The inhibition at 0.3 µM (Fusarium oxysporum [10]) was 0%, the MFC (Candida albicans) was 20 µM (≈ 31.5 µg/mL) and the MIC (Candida albicans) was 10 µM (≈ 15.7 µg/mL). It also gave a GI50 (SNB-75) of 1010 nM, a TGI (SNB-75) of 2190 nM and an inhibition at 3 µM (Fusarium proliferatum [11]) of 0%. It also gave an inhibition at 3 µM (Fusarium proliferatum [12]) of 4.8%, a GI50 (Hs-578T) of 427 nM and a TGI (Hs-578T) of 2130 nM. For the same molecule, the GI50 (DU-145) was 144 nM, the TGI (DU-145) was 292 nM and the inhibition at 30 µM (Fusarium oxysporum [13]) was 99.2%. For the same molecule, the inhibition at 0.3 µM (Fusarium oxysporum [14]) was 0%, the GI50 (HCC 2998) was 255 nM and the TGI (HCC 2998) was 971 nM. The GI50 (HCT-15) was 416 nM, the TGI (HCT-15) was 1360 nM and the GI50 (SK-OV-3) was 223 nM. It also gave a TGI (SK-OV-3) of 485 nM, an inhibition at 30 µM (Fusarium solani [15]) of 99.3% and a GI50 (T47D) of 191 nM. The TGI (T47D) was 394 nM, the inhibition at 30 µM (Fusarium proliferatum [16]) was 98.7% and the inhibition at 16 µg/mL [17] was 92%. For the same molecule, the MFC (Cryptococcus neoformans) was 10 µM (≈ 15.7 µg/mL), the MIC (Cryptococcus neoformans) was 5 µM (≈ 7.87 µg/mL) and the MIC [21] was 15.5 µg/mL (≈ 9.85 µM). The GI50 (NCI-H322M) was 167 nM, the TGI (NCI-H322M) was 304 nM and the GI50 (ACHN) was 1320 nM. For the same molecule, the TGI (ACHN) was 2370 nM, the inhibition at 3 µM (Fusarium oxysporum [18]) was 13.7% and the MBC [19] was > 20 µM. The MIC [19] was > 20 µM, the IC90 (Leishmania donovani) was 34 µg/mL (≈ 21.6 µM) and the GI50 (A549) was 166 nM. It also gave an inhibition at 0.3 µM (Fusarium proliferatum [20]) of 0%.
